# Most compounds without a hit are left out; they make up all but 2.2% or so of the library.
# TRAIL sens C8: viability loss with TRAIL in NB7+C8 cells, primary screen, TRAIL sensitizer project, cell-based, ATPlite luminescence; inhibition (viability loss, TRAIL sensitization), % at 10 µM; 360,000 compounds, 1% hits;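 active means compounds causing at least 50% loss of cell viability in the single-dose screen, relative to plate controls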
# APP 5'UTR act: activators of APP 5'UTR luciferase reporter, primary screen, SH-SY5Y cells | 190,000 compounds, 1% hits | SH-SY5Y APP 5'UTR luciferase reporter, luminescence; zero percent = DMSO vehicle wells | activation, % at 2 µM | AID 1276, 2008;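 active means activation above a set limit, based on mean plus 3 SD of controls, cut at about 140% in these data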
# PPC-1+TRAIL kill: compounds killing PPC-1 cancer cells with TRAIL present, primary screen, TRAIL potentiator project, ATPLite luminescence, uHTS; PPC-1 cells + TRAIL, ATPLite viability luminescence; cell killing (% activity), % at 4 µM or 5 µM; 220,000 compounds, 0.41% hits; AID 1443, 2008;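 active means cell killing above 50% in the first pass at 4 µM, then a duplicate retest at 5 µM averaging 50% or more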;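 further: plate controls were cells with TRAIL plus DMSO for no effect and medium-only wells lacking cells for full effect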
# FLuc inh counter: firefly luciferase enzyme inhibitors, primary screen, artefact control for luciferase-based inhibitor screens, biochemical, luminescence, ATPLite; Luciferin 4-monooxygenase (Photinus pyralis), P08659; 10 min; inhibition, % at 10 µM; 200,000 compounds, 1.5% hits;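 active means inhibition above about 50% when tested at 10 µM, limit read from the data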
# Target sequence (P08659 whole entry, looked up): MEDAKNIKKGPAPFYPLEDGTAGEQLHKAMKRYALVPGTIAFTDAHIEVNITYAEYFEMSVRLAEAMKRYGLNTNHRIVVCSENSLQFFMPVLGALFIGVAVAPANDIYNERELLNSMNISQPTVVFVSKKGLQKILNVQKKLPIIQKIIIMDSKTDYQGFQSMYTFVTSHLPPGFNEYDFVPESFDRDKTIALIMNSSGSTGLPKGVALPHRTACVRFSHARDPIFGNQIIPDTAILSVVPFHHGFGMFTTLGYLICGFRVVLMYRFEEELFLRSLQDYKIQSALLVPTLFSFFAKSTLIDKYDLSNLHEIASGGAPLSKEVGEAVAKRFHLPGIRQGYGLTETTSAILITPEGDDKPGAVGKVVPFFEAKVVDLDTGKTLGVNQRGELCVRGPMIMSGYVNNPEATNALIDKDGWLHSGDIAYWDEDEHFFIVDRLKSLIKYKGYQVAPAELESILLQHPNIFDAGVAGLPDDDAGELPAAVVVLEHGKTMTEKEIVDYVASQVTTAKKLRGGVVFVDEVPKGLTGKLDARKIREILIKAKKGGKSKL
# FLuc act counter: FLuc activators, initial screening, artefact control for FLuc-dependent activation tests, biochemical, ATPlite luminescence; Luciferin 4-monooxygenase (Photinus pyralis), P08659; ATPlite luciferase biochemical, 10 min; 0 = ATP-free wells, 1 = DMSO control; activation factor at 10 µM; 200,000 tested, under 10 active;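 active means luciferase activation factor, scaled between plate controls, of at least 2 with compound at 10 µM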
#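 Material: Luciferase/luciferin reagent mix | Doses: Test compounds dosed from 2 mM stocks in 100% DMSO | Timing: 10 min incubation after luciferase reagent addition, room temperature | Measured by: Luminescence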
# NF-kB neuron act: activators of NF-kB expression in neurons, primary screen, cell-based, HTS. human neuronal cells, NF-kB reporter expression; stronger effect = higher value. fold change at 12.5 µM. 190,000 compounds, 1.6% hits. AID 1239, 2008; in the data active means fold change above about 3.3
# * hit, by the source's call; · = not tested or not shown.
SMILES,TRAIL sens C8,APP 5'UTR act,PPC-1+TRAIL kill,FLuc inh counter,FLuc act counter,NF-kB neuron act
COc1ccc(-c2nc(-c3cccnc3)no2)cc1,41,·,24,·,·,·
S=C1Cc2ccccc2N1,60*,·,22,·,·,·
Nc1ccc(Nc2nc(-c3cccs3)cs2)cc1,-2,311*,·,90*,0.1,1.7
O=C1c2ccccc2C(=O)C12OC2c1ccc(Cl)cc1Cl (stereo not given),25,-25,18,-9,1.1,4.1*
Cc1cc(C)c2nc(Nc3nc(-c4ccccc4)cc(=O)[nH]3)nc(C)c2c1,14,·,16,·,·,·
c1ccc(-c2cn(-c3ccccc3)c3[n+]2CCS3)cc1,23,5,14,4,1,1.1
CCCNC(=O)C1(C)CCCN(C(=O)CN2C(=O)c3ccccc3C2=O)C1 (stereo not given),6,·,·,·,·,·
Cc1ccc(-c2cc(C(=O)N/N=C/c3ccc([N+](=O)[O-])o3)c3ccccc3n2)o1,68*,·,·,·,·,·
CCCCC[C@@H](C)N1C[C@H](COCc2ccccc2)Oc2cc(N3CCC[C@@H]3COC)ccc2S1(=O)=O,3,·,·,·,·,·
CC[C@H]1O[C@H](C)CC2=C1C(=O)OC(C)(C)O2,-4,·,·,·,·,·
N#CC1=C(N)N2C(=C(C#N)C1c1cccc(Br)c1)Nc1ccccc12 (stereo not given),53*,-8,28,-6,1.1,0.83
CCOC(=O)c1c2c(n(C)c1C)C(=O)C(=O)c1ccc(Br)cc1-2,97*,5,·,·,·,·
COc1ccc(C(=O)CN2C(=O)c3ccccc3S2(=O)=O)cc1Br,20,·,·,·,·,·
CC(C)=CCC[C@H](C)C[C@@H]1Cc2[nH]c(=S)[nH]c(=O)c2[C@@H](c2ccc(F)cc2)O1,41,·,·,·,·,·
Cc1ccccc1-c1cnc(C(O)c2ccc(F)c(F)c2)[nH]1 (stereo not given),7,·,·,·,·,·
Cc1[nH]c2ccccc2c1C(=O)CSC(=S)N(C)C1CCCCC1,-4,12,18,9,0.9,0.99
c1cn2c(NC3CCCC3)c(-c3ccc(N4CCOCC4)cc3)nc2cn1,-21,16,42,81*,0.2,1.2
COc1ccc(OC)c(CN2C(=O)c3ccccc3C2c2nnnn2Cc2ccccc2)c1 (stereo not given),-7,·,·,·,·,·
CC(=O)Nc1cc2nn(-c3ccccc3)nc2cc1Cl,43,53,-1,56*,0.4,5.3*
CC1(C(=O)NS(=O)(=O)c2ccccc2Cl)CCN1C(=O)c1ccccc1CCc1ccccc1 (stereo not given),-1,·,·,·,·,·
O=C(O)c1ccc(CNC(=O)C2CCN(S(=O)(=O)c3cccs3)CC2)cc1,-17,·,·,·,·,·
Brc1ccc2nc3c(n2c1)CCCC3,11,-5,7,-2,1,1.2
C(=N/Nc1nc(-c2ccccc2)cc(-c2ccccc2)n1)/c1cccnc1,11,14,29,46,0.5,0.49
Cc1cc2[nH]c3ccccc3c2c(C)n1,5,-5,-7,-7,1.1,0.5
O=C1Nc2ccccc2N(C(=O)c2ccc(-c3ccccc3)cc2)C1c1nc2ccccc2[nH]1 (stereo not given),74*,·,·,·,·,·
SMILES,TRAIL sens C8,APP 5'UTR act,PPC-1+TRAIL kill,FLuc inh counter,FLuc act counter,NF-kB neuron act
CNc1c2cccc(C)c2nc2c(C(=O)NCCN(C)C)cccc12,74*,·,·,·,·,·
Cc1ccn2cc(-c3cccc(NC(=O)CCC(=O)O)c3)nc2c1,59*,·,·,·,·,·
CCOc1cccc(-c2nc3cc(C)ccc3o2)c1,14,64,-2,68*,0.3,1.8
CCNC(=S)N/N=C/c1cccc(OCc2c(F)cccc2Cl)c1,5,11,28,7,0.9,0.97
CCOc1ccc(C(=O)Nc2ccc3[nH]ncc3c2)cc1,72*,·,·,·,·,·
CC1(C(=O)NCc2ccccc2)CN(S(C)(=O)=O)CC(=O)N1C1CC1 (stereo not given),-1,·,·,·,·,·
O=C(OCc1ccccc1)c1ccc(NCc2cc(O)ccc2O)cc1,90*,·,·,·,·,·
Cc1csc(NC(=O)CSc2nc3[nH]c(=O)cc(O)c3s2)n1,58*,·,·,·,·,·
CN(Cc1ccccc1)c1ccc(C(CC(N)=O)NC(=O)c2ccccc2)cc1[N+](=O)[O-] (stereo not given),8,·,·,·,·,·
O=C(Nc1nc2ccccc2s1)c1c(F)cccc1Cl,10,·,·,·,·,·
Cc1cccc(CN2CCN(C3CN(Cc4ccc([N+](=O)[O-])cc4)S(=O)(=O)C3)CC2)c1 (stereo not given),-9,·,·,·,·,·
Cc1ccc(NC(=O)c2ccc(CSc3nnnn3C)cc2)cc1,58*,87,39,57*,0.4,3.1
Cc1ccc2sc(N(CCCN(C)C)C(=O)CCS(=O)(=O)c3ccccc3)nc2c1C,51*,·,·,·,·,·
COc1ccccc1CNC(=O)C[C@H]1CC[C@@H]2[C@H](COC[C@H](O)CN2Cc2ccc3c(c2)OCO3)O1,-10,·,·,·,·,·
CCC(C)c1ccc(NC(=O)c2cccs2)cc1 (stereo not given),60*,150*,25,75*,0.3,11*
O=C(Oc1ccc2ccccc2c1Cl)N1CCCC1,16,143*,-14,16,0.8,5.1*
O=C(/C=C/c1ccco1)Nc1ccccn1,20,73,29,69*,0.3,3.2
C[C@H]1CN([C@@H](C)CO)C(=O)c2cc(Br)cnc2O[C@H]1CN(C)S(=O)(=O)c1ccccc1F,6,·,·,·,·,·
O=C(N/N=C/C(Cl)=C/c1ccccc1)c1ccco1,31,89,5,64*,0.4,4.3*
COC(=O)c1ccc2nc(-c3ccc(C#N)cc3)c(Cc3cccc(F)c3)n2c1,3,·,·,·,·,·
COc1ccc(N/C(C)=C/C(=O)c2ccccc2)cc1,14,23,22,39,0.6,3.4*
COC(=O)CSc1nc2cc3c(cc2cc1C#N)OCO3,14,170*,9,-7,1.1,6.8*
CCc1nc2ccc(C(=O)Nc3cc(-c4ccccc4)ccc3OC)cn2c1N(C=O)CCC(C)C,0,·,·,·,·,·
CCN(CC)C(=O)c1cccc(-c2csc(C(C)(O)c3ccncc3)n2)c1 (stereo not given),26,·,·,·,·,·
O=C(N=Nc1c(O)n(Cc2ccccc2)c2ccccc12)c1ccc(O)cc1,39,153*,15,51*,0.5,2.5
SMILES,TRAIL sens C8,APP 5'UTR act,PPC-1+TRAIL kill,FLuc inh counter,FLuc act counter,NF-kB neuron act
CC(=O)Oc1ccc2occ(-c3ccccc3)c2c1,-1,·,·,·,·,·
Cc1oc(-c2cccc(Cl)c2)nc1CN1CCC(C(=O)NCCCN2CC(C)CC(C)C2)CC1 (stereo not given),54*,·,·,·,·,·
O=c1ccnc(SCCc2ccccc2)[nH]1,-9,·,·,·,·,·
Cn1cc(Cc2ccc(C(=O)N3CCCCC3)cn2)c2ccccc21,-1,·,·,·,·,·
CC(=O)Nc1cccc(-c2csc(Nc3ccccn3)n2)c1,22,184*,39,31,0.7,5.4*
CCn1nc(C)c(/C=N/NC(=O)c2c[nH]c3ccccc23)c1C,17,35,14,59*,0.4,1.5
